# Screens (PubChem BioAssay)
# DNA FID counter = counter-screen for HCV NS3 helicase inhibitors: DNA intercalator displacement; DNA fluorescent intercalator displacement, fluorescence; inhibition, % at 7.9 µM; 0.17% of 290,000 active; in the data active means inhibition above about 37%;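 further: 0% = vehicle and 100% = reference compound; higher means more ethidium bromide displaced from hairpin DNA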
# UBC13 polyUb = inhibitors of human UBC13 polyubiquitin chain formation | P61088 | TR-FRET | inhibition, % at 20 µM | 0.47% of 330,000 active; in the data active means inhibition above about 45%, passing the limit was not always enough
# ANO1 activ = mouse TMEM16A channel activation, primary screen; HEK293 TMEM16A/YFP-H148Q/I152L, iodide quench fluorescence; stronger effect = lower value; Q8BHY3; B-score at 10 µM; AID 623877; 0.3% of 340,000 active;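 active means fluorescence-ratio B-score plate-corrected deviation score at least 3 library SD below zero, with starting fluorescence score within 5 deviations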;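 further: channel opened by trigger with iodide after compound preincubation; score built on the fluorescence ratio of max minus min over baseline; more negative score means more quench and so TMEM16A activation or potentiation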
# ANO1 block = mouse TMEM16A channel inhibition, primary screen; Q8BHY3; HEK293 TMEM16A/YFP iodide influx fluorescence, ionomycin; normalized B-score (activity score, 25-100; higher = stronger inhibition) at 10 µM; 1.2% of 310,000 active;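 active means ratio plate-corrected score three or more library SD toward inhibition, starting fluorescence score within five deviations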;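 further: score derived from kinetic fluorescence span divided by baseline fluorescence per well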
# Apaf-1 inh = blocks human Apaf-1 apoptosome activity | reconstituted apoptosome caspase-3 activity, DEVD-Rh110 fluorescence | inhibition, % at 20 µM | O14727 | 0.71% of 330,000 active; active means inhibition of at least 40% at 20 µM;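 further: plate controls were DMSO wells for no effect and DEVD-CHO caspase inhibitor wells for full effect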
# Target sequence (O14727 whole entry, looked up): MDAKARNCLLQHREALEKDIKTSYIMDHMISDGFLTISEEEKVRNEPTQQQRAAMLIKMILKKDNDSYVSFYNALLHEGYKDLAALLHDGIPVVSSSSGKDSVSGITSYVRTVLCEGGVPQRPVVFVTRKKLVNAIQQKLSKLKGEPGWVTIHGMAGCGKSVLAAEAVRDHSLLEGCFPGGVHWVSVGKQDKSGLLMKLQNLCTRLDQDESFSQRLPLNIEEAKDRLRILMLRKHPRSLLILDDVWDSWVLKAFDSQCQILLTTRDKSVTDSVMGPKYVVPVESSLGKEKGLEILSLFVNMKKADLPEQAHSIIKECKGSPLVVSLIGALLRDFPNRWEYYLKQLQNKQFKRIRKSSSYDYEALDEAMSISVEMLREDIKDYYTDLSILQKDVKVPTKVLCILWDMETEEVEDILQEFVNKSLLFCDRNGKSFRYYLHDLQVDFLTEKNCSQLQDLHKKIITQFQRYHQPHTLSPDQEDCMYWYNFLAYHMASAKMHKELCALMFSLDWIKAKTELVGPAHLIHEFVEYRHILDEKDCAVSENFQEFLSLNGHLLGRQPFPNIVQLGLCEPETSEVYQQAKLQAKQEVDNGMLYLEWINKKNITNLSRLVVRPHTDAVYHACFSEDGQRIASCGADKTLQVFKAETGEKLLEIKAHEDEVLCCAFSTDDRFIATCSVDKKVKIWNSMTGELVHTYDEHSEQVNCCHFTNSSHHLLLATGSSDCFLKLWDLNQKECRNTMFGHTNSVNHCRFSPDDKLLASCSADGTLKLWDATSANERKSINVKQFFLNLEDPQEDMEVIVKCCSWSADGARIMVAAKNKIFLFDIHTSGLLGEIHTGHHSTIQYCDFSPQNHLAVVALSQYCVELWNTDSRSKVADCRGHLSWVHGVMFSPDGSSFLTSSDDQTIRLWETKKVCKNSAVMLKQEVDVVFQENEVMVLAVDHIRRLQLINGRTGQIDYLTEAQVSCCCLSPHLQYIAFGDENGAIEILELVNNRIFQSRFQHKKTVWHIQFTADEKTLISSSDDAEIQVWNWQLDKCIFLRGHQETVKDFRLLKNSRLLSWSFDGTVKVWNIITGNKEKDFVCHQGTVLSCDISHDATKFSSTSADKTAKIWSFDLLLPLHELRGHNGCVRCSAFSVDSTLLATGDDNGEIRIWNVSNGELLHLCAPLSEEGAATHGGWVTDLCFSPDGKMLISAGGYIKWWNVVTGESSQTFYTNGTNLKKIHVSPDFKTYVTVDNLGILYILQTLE
#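 Material: reconstituted apoptosome with Apaf-1, cytochrome c, caspase-9, procaspase-3, dATP. Technique: Rh110 fluorescence intensity. Buffer or medium: pH 7.5 Hepes buffer with CHAPS, BSA, DTT. Times: 30 min plus 50 min, RT.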
# Active calls of the source: *; i = inactive; x = not tested or not shown. In the library only some 2.4% were active in any assay of this set; here they are far more common.
SMILES,DNA FID counter,UBC13 polyUb,ANO1 activ,ANO1 block,Apaf-1 inh
Cc1ccc(NC(=S)N(CCCN(C)C)Cc2cc3cc4c(cc3[nH]c2=O)OCO4)c(C)c1,44*,15,i,i,4
CCN1CCN(CCCN(Cc2cccs2)C(=S)Nc2ccccc2C)CC1,7,0,i,i,3
O=C(NC1CC1)C1CCN(C2CCN(C(=O)c3ccc4cccc(F)c4n3)CC2)CC1,-4,-15,i,i,-15
CCc1nn2cc(C(=O)c3cc(Cl)ccc3O)cnc2c1-c1ccc(F)cc1,5,-15,i,100*,16
O=C(NCCN1CCN(c2ccccc2F)CC1)C1CCCN(S(=O)(=O)c2cnc[nH]2)C1 (configuration not stated),0,4,-18*,i,-8
CN(C)c1ccc(CNC(=O)CCS(=O)(=O)c2ccc3c(c2)oc(=O)n3C)cc1,-1,-4,i,i,-9
Cc1c(O)ccc(C(=O)CN2CCN(Cc3ccc4c(c3)OCO4)CC2)c1O,98*,x,i,i,x
CCn1c(=O)c(C(=O)NCCc2ccccc2)c(O)c2ccccc21,0,34,i,i,9
O=C(Nc1ccccc1)c1ccc2nc(-c3ccco3)c(-c3ccco3)nc2c1,-1,-19,i,i,60*
O=c1c(/C=N/N2CCOCC2)c(C(F)(F)F)[nH]n1-c1ccccc1,2,13,i,i,-3
Cc1[nH]n(-c2ccc(Cl)cc2)c(=O)c1/C=N/c1nnc(-c2ccccc2)s1,0,-6,i,25*,28
O=C(CCN1C(=O)/C(=C\C=C\c2ccccc2)SC1=S)Nc1ccccc1C(=O)O,25,-23,i,25*,5
CCCCn1c(NC(=O)c2ccc(F)cc2)c(C#N)c2nc3ccccc3nc21,x,-19,x,100*,95*
Cc1cccc(OCC(O)Cn2c(=N)n(CCN3CCCCC3)c3ccccc32)c1 (configuration not stated),39*,16,i,i,4
CCN(C(=O)CSc1ncnc2sc(C)c(C)c12)C1CCS(=O)(=O)C1 (configuration not stated),-12,3,-40*,i,-7
CCCC1(c2ccccc2)NC(=O)N(CC(=O)Nc2cc(C)on2)C1=O (configuration not stated),-2,-4,i,i,3
Cn1c(=O)c2sccc2n(Cc2cccc(Br)c2)c1=O,-13,8,i,i,0
CS(=O)(=O)c1ccc(C(=O)OCc2nnc(-c3ccc(Cl)cc3)o2)cc1[N+](=O)[O-],-2,14,i,25*,6
CN(CC(=O)Nc1ccccc1C(=O)NC1CC1)Cc1ccco1,x,-2,i,x,4
COc1ccccc1N1CCN(S(=O)(=O)CCNC(=O)C23CC4CC(CC(C4)C2)C3)CC1,-58,2,i,i,14
COc1ccc(OC)c(CCNC(=O)CN2C(=O)COc3ccc(S(=O)(=O)N4CCOCC4)cc32)c1,-43,-4,i,i,9
CCc1ccccc1NC(=O)c1cccc(N2C(=O)C3C4CCC(C4)C3C2=O)c1 (configuration not stated),-10,6,i,i,1
COc1ccc(-c2nnc(SCC(=O)O)n2Cc2ccccc2)cc1,-34,-4,i,i,8
c1cncc(Nc2c3ccccc3nc3ccccc23)c1,37*,-23,i,i,6
Cc1ccc(C(=O)NCCc2ccccn2)cc1S(=O)(=O)N1CCOCC1,-7,15,x,i,-5
SMILES,DNA FID counter,UBC13 polyUb,ANO1 activ,ANO1 block,Apaf-1 inh
O=C(CSc1ncnc2sc3c(c12)CCCC3)c1ccccc1,-1,-4,-5*,i,17
c1ccc(Cn2c[n+](Cc3ccccc3)c3ccccc32)cc1,6,5,i,i,-13
CSc1ccccc1NC(=O)CSCc1ccc(C)cc1,-19,2,-20*,i,25
CCCSc1nc(N2CCOCC2)c2c(c1C#N)CCCC2,-4,38,i,i,21
CCOC(=O)c1sc(NC(=O)c2cc(-c3ccccc3)nc3ccccc23)c(C#N)c1C,1,-32,i,100*,9
COc1cc([N+](=O)[O-])ccc1NC(=O)CCS(=O)(=O)c1ccc2c(c1)n(C)c(=O)c(=O)n2C,-2,-7,i,i,-6
CC1CCC(NC(=O)Cn2cnc3sccc3c2=O)CC1 (configuration not stated),x,-2,-4.8*,x,-2
CC1(C)OC2OC(C(=O)N/N=C/c3ccccc3F)C3OC(C)(C)OC3C2O1 (configuration not stated),-10,-4,i,i,6
O=C(O)CCN1CCN(S(=O)(=O)c2ccc3ccccc3c2)CC1,4,12,i,i,4
N#Cc1cccc(NC(=O)COc2ccc(-n3ccnc3)cc2)c1,0,6,i,25*,-5
CN(C)c1nc(-c2ccccc2)c2cc(Cl)ccc2n1,-12,23,i,i,12
